Series [1] can be described thus: folding enthalpy; higher = less favourable; fluorescence melt of hairpins on a sequencing array, two-state fit. The following applies: sodium 0.088 M. In short, it runs like this:
(§1)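 Cy3 fluorescence of library hairpins on a sequenced MiSeq flow cell, with annealed Cy3 and quencher oligos, was imaged in 50 mM Na-HEPES pH 8.0, 25 mM NaCl in 2.5 °C steps up to 60 °C. Signals were normalised to pre-quench Cy3 and to control variants. Melting temperature and folding enthalpy came from bootstrapped two-state fits, inverse-variance combined over four replicates. Fitted temperatures were raised by 9.35 °C to match UV melts.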

The nature of series [2]: melting temperature; fluorescence melt of hairpins on a sequencing array, two-state fit, raised by 9.35 °C to match UV melts. The following applies: sodium 0.088 M. In short, it runs like this: as §1

Among the data in the array DNA melting data of Ke et al. (doi:10.1101/2024.01.08.574731) are folding enthalpy and Tm values, retold here.

As to GATCAGACGACTGATC ((((((....)))))), the folding enthalpy in series [1] was -39.2 kcal/mol. In series [2], the Tm was determined as 47.5 °C.
On the same counts, the results for GATCCTGCGAAGGATC ((((((....)))))) are -42.6 kcal/mol and 59.5 °C.
On the same counts, the results for GCATTCCGAAAGGATGC (((.(((....)))))) are -30.7 kcal/mol and 53.7 °C.
As for GCATCGCGAAAGCGCAGC ((..(((....)))..)), in series [1], the folding enthalpy is -12.6 kcal/mol. Besides, the Tm in series [2] was found to be 39.9 °C.
On the same counts, the results for GTGGTTGGAAACAATCAC (((.(((....))).))) are -36.6 kcal/mol and 47.7 °C.
On the same counts, the results for GTGGACCGAAAGGTCAC (((.(((....)))))) are -10.4 kcal/mol and 53.7 °C.
The matching figures for GATCACATTGTGATC ((((((...)))))): -33.7 kcal/mol and 57.9 °C.
Turning to GATCTGAAGACAGATC ((((((....)))))), the folding enthalpy in series [1] is -27.7 kcal/mol. For the same sequence, the Tm in series [2] came out at 44.8 °C.
The matching figures for GGTGGCTCGAAAGAGACC (((..(((....)))))): -13.5 kcal/mol and 42 °C.
The matching figures for GTGGCCCCGAAAGGGCAC (((..(((....)))))): -15 kcal/mol and 57.5 °C.
The matching figures for GATCATGCGTATGATC ((((((....)))))): -39 kcal/mol and 48.3 °C.
Regarding CGGCAGAAATGCCG (((((....))))), the folding enthalpy in series [1] is -31.3 kcal/mol. For the same sequence, the Tm in series [2] amounted to 64.9 °C.
On the same counts, the results for GATCGGGACTCCGATC ((((((....)))))) are -39.7 kcal/mol and 61 °C.
Regarding GTTTGCGGAAACGCAGAC ((.((((....)))).)), the folding enthalpy in series [1] is -24.6 kcal/mol. Moreover, the Tm in series [2] stood at 51.8 °C.
The matching figures for GATCTTGTACAAGATC ((((((....)))))): -43.2 kcal/mol and 51.7 °C.
The matching figures for GATCAAGAATTGATC ((((((...)))))): -34.6 kcal/mol and 51.9 °C.
On the same counts, the results for GATCAGCGGGCTGATC ((((((....)))))) are -38.8 kcal/mol and 63.8 °C.
As to GCTAGGCGAAAGCGTAGC ((((.((....)).)))), the folding enthalpy in series [1] was -33 kcal/mol. In addition, in series [2], the Tm is 62.8 °C.
As to GTAACCGAAAGGTGTAC ((((((....))).))), the folding enthalpy in series [1] was -19.5 kcal/mol. The Tm in series [2] came out at 41.3 °C.
The matching figures for GATCTTAGGTAAGATC ((((((....)))))): -30.1 kcal/mol and 42.6 °C.
The matching figures for GGGGACGAAAGTCCGCCC ((((((....)))..))): -11.5 kcal/mol and 52.2 °C.
On the same counts, the results for GATCCGAAGCCGGATC ((((((....)))))) are -39.6 kcal/mol and 55.4 °C.
GTCTACGAAAGTATGGAC ((((((....)))..))): the folding enthalpy in series [1] is -16.3 kcal/mol. In addition, in series [2], the Tm worked out at 31.3 °C.
On the same counts, the results for GATGACGGAAACGTTGTC ((..(((....)))..)) are -28.5 kcal/mol and 36.1 °C.
The matching figures for GGAACCGGAAACGGCTCC (((.(((....))).))): -28.5 kcal/mol and 50 °C.
On the same counts, the results for GTCCAAGAAATTGGAC ((((((....)))))) are -26.5 kcal/mol and 53 °C.
On to GTATACCGAAAGGTTAC (((.(((....)))))), for which the folding enthalpy in series [1] was -17.4 kcal/mol. In series [2], the Tm was 40.1 °C.
The matching figures for CGTATTCGGAAACGAACG (((..(((....)))))): -17.2 kcal/mol and 28.4 °C.
GCAAGAGGAAACTCCTGC (((.(((....))).))): the folding enthalpy in series [1] is -18.2 kcal/mol. Moreover, in series [2], the Tm is 35.2 °C.
The matching figures for GCTCAAGGAAACTCGAGC ((((.((....)).)))): -30.5 kcal/mol and 38.3 °C.
The matching figures for GCGTGTTCGAAAGAACGC (((..(((....)))))): -14.7 kcal/mol and 50.5 °C.
The matching figures for GAGGCCGGAAACAGCCCC (.(((.(....).))).): -10.6 kcal/mol and 27.2 °C.
As to GGCAAACGAAAGTTCGCC (((.(((....))).))), the folding enthalpy in series [1] was -47.9 kcal/mol. Besides, the Tm in series [2] worked out at 53.3 °C.
In the case of GATCATGCTCATGATC ((((((....)))))), in series [1], the folding enthalpy was -44.1 kcal/mol. In addition, the Tm in series [2] was determined as 51.3 °C.
The matching figures for GACTCGGGAAACTGAGTC (((((.(....).))))): -37.2 kcal/mol and 52.7 °C.
On the same counts, the results for GGCTCTGGAAACGGAGTC (.(((.(....).))).) are -30.2 kcal/mol and 40 °C.
GTTGAGAAATCAAC (((((....))))): in series [1], the folding enthalpy was -19.9 kcal/mol. For the same sequence, the Tm in series [2] was determined as 42.2 °C.
